Bioassay records as filed in PubChem.
JMJD2C inh – inhibitors of GASC-1 histone demethylase, primary screen, biochemical, fluorescence, DELFIA europium; Lysine-specific demethylase 4C (Homo sapiens), Q9H3R0; GST-JMJD2C(1-420) H3K9me3 demethylation; inhibition, % at 2.35 µM; actives 0.069% (n = 330,000); AID 2099, 2009;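 active means more than half of a compound's replicate wells show inhibition beyond 50%, single wells judged on their own value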;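 further: signal counts dimethyl H3K9 product captured on neutravidin plate; 0% = median of DMSO wells and 100% = 0.3 times that DMSO median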
NR2E3 ag-1 – inhibitors of NR2E3-RetCOR corepressor binding, primary screen, NR2E3 agonist project, biochemical, TR-FRET, GST-NR2E3, biotin-RetCOR. Photoreceptor-specific nuclear receptor (Homo sapiens), Q9Y5X4. 1536-well. inhibition of corepressor binding, % at 4.78 µM. actives 0.12% (n = 320,000). AID 2300, 2010;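 active means percent inhibition above the cutoff of mean plus 3 SD of all tested compounds, set per screening campaign, cut at about 20% in these data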;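 further: 0% = DMSO wells and 100% = biotin wells as full block of FRET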
Target sequence (Q9Y5X4 whole entry, looked up): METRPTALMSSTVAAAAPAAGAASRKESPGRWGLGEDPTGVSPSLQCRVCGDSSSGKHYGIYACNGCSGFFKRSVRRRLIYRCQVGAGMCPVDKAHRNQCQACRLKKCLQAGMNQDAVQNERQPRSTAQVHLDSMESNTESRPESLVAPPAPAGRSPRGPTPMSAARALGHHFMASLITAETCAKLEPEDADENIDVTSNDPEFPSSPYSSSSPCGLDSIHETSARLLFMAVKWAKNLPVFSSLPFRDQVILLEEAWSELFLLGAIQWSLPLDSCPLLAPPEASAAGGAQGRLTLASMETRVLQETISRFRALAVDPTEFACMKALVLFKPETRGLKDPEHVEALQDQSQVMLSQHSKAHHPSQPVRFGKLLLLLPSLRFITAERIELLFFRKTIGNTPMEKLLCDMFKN
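Assay system: NR2E3–RetCOR corepressor complex. Quantity: 1.35 nM GST-NR2E3. Buffer or medium: pH 7.5 Tris-based buffer. Reagent: biotinylated RetCOR corepressor at 7 nM final. Schedule: 5 h at 4 °C. Detection: TR-FRET, emission read at 617 and 671 nm. Replicates: one well per compound, singlicate testing.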
Jurkat NFkB inh – inhibitors of induced NF-kB luciferase reporter, primary screen, TCR NF-kB activation inhibitor project, cell-based, luminescence, uHTS; AID 435003, 2010; actives 0.53% (n = 330,000); Jurkat, PMA/ionomycin-induced NF-kB luciferase reporter; inhibition, % at 4 µM; in the data active means inhibition above about 50%
GalR3 antag – GalR3 antagonists in HEK293 cells, primary screen, cell-based, fluorescence readout; AID 651719, 2012; HEK293 GalR3-CNG cAMP membrane potential fluorescence; galR3 body fused to GalR1 C-terminus; inhibition, % at 3 µM; Galanin receptor type 3 (Homo sapiens), O60755; actives 0.44% (n = 360,000);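 active means inhibition above the screen-wide average plus 3 SD, cut at about 13% in these data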;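 further: forskolin and galanin both at EC90 stimulate the cells; cAMP rise reported by CNG channel membrane potential dye signal; 0% = forskolin plus galanin with DMSO and 100% = forskolin alone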
697 NFkB inh – inhibitors of PMA/ionomycin-induced NF-kB reporter, 697 cells, primary screen, B-cell NF-kB inhibitor project, cell-based, luminescence, uHTS | 697 B-cell NF-kB luciferase reporter, 16 h | inhibition, % at 4 µM | actives 0.33% (n = 330,000); in the data active means inhibition above about 35%
NR2E3 ag-2 – NR2E3 agonists in two-hybrid cells, primary screen, cell-based, luminescence, CHO-S, Gal4-NCOR/VP16-NR2E3; luciferase; Photoreceptor-specific nuclear receptor (Homo sapiens), Q9Y5X4; inhibition of corepressor binding, % at 3.98 µM; AID 602229, 2012; actives 0.35% (n = 360,000);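 active means inhibition above the mean of all tested compounds plus 3 SD, cut at about 70% in these data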;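 further: 0% = DMSO with NR2E3 transfected cells and 100% = cells lacking NR2E3 construct; higher means lower luciferase signal from less NR2E3 corepressor binding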
GalR3 antag conf – GalR3 antagonist hit confirmation, cell-based, fluorescence, triplicate; AID 652245, 2013; inhibition, % at 3 µM; shares compounds with GalR3 antag; HEK293 GalR3 CNG cAMP biosensor, membrane potential fluorescence; galR3 fused to GalR1 carboxy tail; challenged with forskolin and galanin at EC90; actives 59% (n = 1,600);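 active means inhibition above the primary screen's cutoff, the mean inhibition of all screened compounds plus 3 SD, cut at about 13% in these data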;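 further: 0% = forskolin plus galanin and 100% = forskolin alone with DMSO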
CNG parental – nonspecific cAMP agonists in parental HEK-CNG cells, counter-screen for GalR3 antagonist project, cell-based, fluorescence, high throughput | activation, % at 3 µM | actives 10% (n = 1,600) | HEK293-CNG parental cells, cAMP membrane potential fluorescence; normalised: DMSO wells 0%, forskolin wells 100% | shares compounds with GalR3 antag; in the data active means activation above about 1.3%
The depositor's hits bear a star; i = inactive; u = inconclusive; x = not tested or not shown. The list is not random: actives were taken first. Their share in the collection is about 1.5%.

SMILES	JMJD2C inh	NR2E3 ag-1	Jurkat NFkB inh	GalR3 antag	697 NFkB inh	NR2E3 ag-2	GalR3 antag conf	CNG parental
CC(=O)Nc1ccc(/C=C/c2ccc3cccc([N+](=O)[O-])c3n2)cc1	24	-2	-42	-1	-37	-86	x	x
CC1=CC(C)(C)n2c(O)c(N=NC(N)=S)c3c(C)ccc1c32	6	-1	5	14*	-4	1	8	-2
O=C(NCCN1C(=O)S/C(=C\c2ccc(OC(F)F)cc2)C1=O)c1cnccn1	15	0	38	15*	-39	-15	6	1
COc1ccc(NC(=O)COc2ccc(N(C)S(=O)(=O)c3ccc(Cl)cc3)cc2)cc1OC	-38	1	37	91*	-18	8	85*	0
O=C(C[C@H]1C[C@H](C(=O)N2CCCCC2)[C@@]2(CCc3ccccc3)c3[nH]c4cc(-c5ccco5)ccc4c3CCN2C1=O)NCCC1=CCCCC1	x	x	x	x	12	-15	x	x
Cc1oc(-c2ccc(Cl)cc2)nc1CN1CCCC(C(=O)NCc2cccnc2)C1 (configuration not stated)	-4	2	39	83*	-16	31	111*	0
COc1ccc(-c2c(-c3ccccc3OC)oc3ccccc23)cc1F	-11	0	-17	x	-4	-16	2	-1
CC(C)OC(=O)NCCOC(=O)Nc1cccc(Cl)c1	0	1	-19	-3	-21	43	x	x
COCC(COS(N)(=O)=O)Cc1ccccc1 (configuration not stated)	i	4	-7	x	-8	-18	-3	0
Nc1ncnc2c1ncn2[C@@H]1O[C@H](CO)C[C@H]1O	8	2	-3	16*	1	16	30*	0
O=C(Cc1ccccc1)c1ccc(N2CCOCC2)cc1	x	x	x	-7	x	-77	x	x
CN(CC1CCCO1)S(=O)(=O)c1ccc(C(=O)Nc2ccc3c(c2)OCO3)cc1 (configuration not stated)	11	-1	5	2	5	-9	x	x
CC1(C(=O)NS(=O)(=O)Cc2cccc(Cl)c2)CCN1C(=O)CCc1cccs1 (configuration not stated)	x	x	x	-8	x	-10	x	x
NC(=O)CC[C@H](NC(=O)c1ccc(F)cc1)C(=O)OCC(=O)NCc1ccc2c(c1)OCO2	-7	x	-11	26*	-17	-20	1	0
Cn1c(=O)c2c(nc(NCc3cccnc3)n2Cc2ccc(Cl)cc2)n(C)c1=O	8	0	-1	24*	28	-6	9	1
COc1ccccc1CNC(=O)[C@H](CCSC)NC(=O)[C@@H]1Cc2ccccc2CN1	-1	-3	9	22*	-6	-9	12	0
FC(F)(F)c1cnc(N2CCCN(C(=S)Nc3ccccc3)CC2)c(Cl)c1	10	0	-17	40*	-46	14	80*	0
COc1ccccc1NS(=O)(=O)c1cc(C(=O)NC2CC(C)(C)NC(C)(C)C2)ccc1Cl	x	x	x	-7	x	-16	x	x
Cc1ccccc1C(=O)N1CCC(C(=O)Nc2ccc(S(=O)(=O)N3CCCCC3)cc2)CC1	1	-1	17	1	-24	6	x	x
C=CCNC(=O)CN1N=C(c2ccc(C)cc2)CCC1=O	-5	-3	-10	-11	5	-19	x	x
CCN1CCN(c2cc(C)c3cc(NC(=O)CCC(=O)Nc4ccc(OC)c(OC)c4)ccc3n2)CC1	3	3	-4	-3	7	28	x	x
COc1ccc(NS(=O)(=O)c2ccc3c(c2)CCC(=O)N3)cc1O	x	x	-2	6	11	-26	x	x
COC(=O)[C@]1(C)N[C@H](CN(C)C(C)=O)[C@@H]2C(=O)N(Cc3ccccc3)C(=O)[C@@H]21	x	x	10	-4	13	-22	x	x
COc1ccc(-c2noc(CCC(=O)NCCCN3CCC(Cc4ccccc4)CC3)n2)cc1	-5	-4	9	76*	-44	12	-3	6.1*
NC(=O)c1sc(=S)n2c1[nH]c(=O)c1sccc12	2	-2	-10	67*	13	-15	-3	1
SMILES	JMJD2C inh	NR2E3 ag-1	Jurkat NFkB inh	GalR3 antag	697 NFkB inh	NR2E3 ag-2	GalR3 antag conf	CNG parental
COc1cc(NC(=O)COC(=O)C2CC(O)CN2S(=O)(=O)c2ccc(Cl)cc2)c(C)cc1[N+](=O)[O-] (configuration not stated)	x	x	x	24*	x	-17	47*	0
Nc1oc2ccccc2c1C(=O)Cc1ccccc1O[C@@H]1O[C@H](CO)[C@@H](O)[C@H](O)[C@H]1O	u	-7	12	16*	16	-36	9	0
COc1cc2ccccc2c2c1CCCC2=O	5	7	-18	x	-66	-21	-6	1
CN(CC(=O)NCc1ccccc1)CC(=O)Nc1ccc(Cl)c(C(F)(F)F)c1	-1	0	4	-3	6	28	x	x
COc1ccc2[nH]c3c(=O)n(CCCCC(=O)NCCC(C)C)c(=S)[nH]c3c2c1	-16	-3	-2	13*	-8	-10	-2	0
COCCn1nnnc1C(C(C)C)N(Cc1ccccc1)Cc1cc2cc(OC)ccc2[nH]c1=O (configuration not stated)	x	x	x	65*	x	5	60*	1
